Reference: publication PMC4364388 (Biochimica et biophysica acta, 2015)
Values after ≈ are worked out from the molar mass of the structure shown. Values joined by “and” are separate entries in the source; they are usually repeats but may differ in a detail not shown here. Identical values can stand only once. Like-named read-outs stand apart in the source and are kept apart here.

Experiments:
rat UT-A1 [1] = biological target: T1, rat UT-A1 (Rattus norvegicus, UniProt Q62668); settings: read-out: UT-A1 IC50; earlier finding; cited from earlier work
T1 sequence (Q62668 1-929): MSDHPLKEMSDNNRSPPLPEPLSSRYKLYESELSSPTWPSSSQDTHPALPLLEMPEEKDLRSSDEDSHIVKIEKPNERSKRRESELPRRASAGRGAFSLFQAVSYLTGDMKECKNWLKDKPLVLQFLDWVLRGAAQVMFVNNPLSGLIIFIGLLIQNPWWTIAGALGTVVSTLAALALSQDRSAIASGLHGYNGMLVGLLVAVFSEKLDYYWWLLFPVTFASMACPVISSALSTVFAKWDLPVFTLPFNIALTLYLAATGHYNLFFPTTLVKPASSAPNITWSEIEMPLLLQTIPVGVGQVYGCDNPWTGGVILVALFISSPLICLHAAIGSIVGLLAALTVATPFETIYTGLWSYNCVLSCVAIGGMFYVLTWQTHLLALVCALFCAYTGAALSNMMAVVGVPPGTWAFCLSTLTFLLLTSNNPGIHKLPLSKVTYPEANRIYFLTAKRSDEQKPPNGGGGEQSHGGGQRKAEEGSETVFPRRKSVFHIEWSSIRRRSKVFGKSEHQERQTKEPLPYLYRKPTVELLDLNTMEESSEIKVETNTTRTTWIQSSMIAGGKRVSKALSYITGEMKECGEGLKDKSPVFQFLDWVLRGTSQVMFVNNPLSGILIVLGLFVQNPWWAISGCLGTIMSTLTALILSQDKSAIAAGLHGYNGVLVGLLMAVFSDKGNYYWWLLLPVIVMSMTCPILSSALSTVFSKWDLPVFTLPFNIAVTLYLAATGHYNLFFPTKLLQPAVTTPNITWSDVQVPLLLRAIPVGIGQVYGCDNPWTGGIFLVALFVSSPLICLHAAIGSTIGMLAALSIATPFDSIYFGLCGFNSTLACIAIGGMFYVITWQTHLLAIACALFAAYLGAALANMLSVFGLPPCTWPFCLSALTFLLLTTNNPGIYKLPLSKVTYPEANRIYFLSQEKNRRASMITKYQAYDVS

Water solubility = format: physicochemical
rat UT-B [2] = biological target: T2, rat UT-B (Rattus norvegicus, UniProt P97689); settings: read-out: UT-B IC50; earlier finding; cited from earlier work
T2 sequence (P97689 1-384): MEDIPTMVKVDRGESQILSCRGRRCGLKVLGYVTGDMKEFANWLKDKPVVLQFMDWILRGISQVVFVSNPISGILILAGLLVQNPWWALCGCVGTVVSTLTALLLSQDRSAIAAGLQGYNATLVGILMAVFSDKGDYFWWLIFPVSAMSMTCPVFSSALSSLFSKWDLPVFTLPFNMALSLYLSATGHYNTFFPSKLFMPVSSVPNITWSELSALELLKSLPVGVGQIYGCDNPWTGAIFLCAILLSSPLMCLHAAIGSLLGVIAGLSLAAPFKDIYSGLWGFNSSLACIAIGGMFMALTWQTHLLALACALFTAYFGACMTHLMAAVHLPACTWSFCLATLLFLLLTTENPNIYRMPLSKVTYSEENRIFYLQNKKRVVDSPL

rat UT-B [3] = biological target: T2, rat UT-B; assay: UT-B inhibition, erythrocyte lysis assay; format: cell-based; settings: for IC50: 15 min incubation
rats = settings: listed as DMTU; cited from earlier work
rat UT-A1 [4] = biological target: T1, rat UT-A1; assay: UT-A1 inhibition assay; format: cell-based; settings: for IC50: UT-A1 IC50, MDCK cells expressing rat UT-A1, YFP and AQP1, 20 min incubation; for Selectivity for UT-A1 vs. UT-B inhibition: comparison of IC50 values for UT-A1 and UT-B
MDCK cells = assay: Cytotoxicity to MDCK cells; format: cell-based, canine; settings: at solubility limit
rat UT-A1 [5] = biological target: T1, rat UT-A1; assay: Functional studies of UT-A1 inhibition; format: cell-based
Summary of the method: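 MDCK cells stably co-expressing rat UT-A1, YFP-H148Q/V163S and human AQP1 were plated 24 h before assay. Reversibility: 15 min with 0.2 mM test compound, two PBS washes, then assay. Kinetics: 0.2 mM added at varied times before assay. Urea dependence: concentration-response at 80–1,600 mM urea gradients. Read-out was YFP fluorescence 7 s after urea addition, normalised to negative and positive controls.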

[6] = read-out: UT-B IC50, rat erythrocyte lysis assay
[7] = UT-B IC50, rat erythrocyte lysis assay

Compound | IC50 (rat UT-B [3]; [6]) | UT-A1 inhibition activity (in words) (rat UT-A1 [4]) | UT-B inhibition activity (in words) (rat UT-B [3]) | IC50 (rat UT-A1 [4]) | IC50 (rat UT-B [3]; [7]) | Selectivity for UT-A1 vs. UT-B inhibition (rat UT-A1 [4]) | also measured
CNC(=S)NC [Compound 1, N, N′-dimethylthiourea] | 3900 ± 600 µM | – | – | – | – | – | IC50 (rat UT-A1 [1]): 2000 to 3000 µM; Water solubility (Water solubility): 7900 mM; Solubility in saline (Water solubility; saline): > 50 mg/mL; IC50 (rat UT-B [2]): 2000 to 3000 µM; Diuretic action (rats): reduce urinary osmolality in rats and produce a salt-sparing diuresis
NC(N)=S [Compound 2] | > 25000 µM | significant loss of UT-A1 and UT-B inhibition activity | significant loss of UT-A1 and UT-B inhibition activity | – | – | – | –
CNC(=O)NC [Compound 3, dimethylurea] | 14000 ± 2000 µM | loss of activity | loss of activity | – | – | – | –
CN(C)C(=S)N(C)C [Compound 5, Tetramethylthiourea] | – | inactive | inactive | > 25000 µM | > 25000 µM | – | –
NC(=S)Nc1ccccc1 [Compound 9, phenylthiourea] | – | potencies comparable to DMTU | potencies comparable to DMTU | 8800 ± 300 µM | 14000 ± 1000 µM | – | –
NC(=S)Nc1ccc([N+](=O)[O-])cc1 [Compound 18, 4-nitrophenylthiourea] | – | – | – | 1300 ± 300 µM | 10000 ± 1000 µM | UT-A1 selective | –
NC(=S)Nc1ccc(Cl)c(Cl)c1 [Compound 21, 3,4-dichlorophenylthiourea] | – | – | – | 1500 ± 400 µM | 400 ± 100 µM | – | –
NC(=S)c1ccncc1 [Compound 26, thioisonicotinamide] | 2800 ± 500 µM | – | – | – | – | selective for UT-B over UT-A1 | –
NC(=S)c1cccnc1 [Compound 27, thionicotinamide] | – | – | – | > 25000 µM | 10000 ± 2000 µM | – | –
NC(=S)Nc1cccc([N+](=O)[O-])c1 [Compound 32, 3-nitrophenylthiourea] | – | – | – | ~200 µM and 200 µM | ~200 µM and 200 µM | non-selective | Cytotoxicity to MDCK cells (MDCK cells): no cytotoxicity; solubility (Water solubility; water): 0.64 mM (≈ 126 µg/mL); IC50 improvement relative to 18 (rat UT-A1 [4]): ~6 fold; Kinetics of UT-A1 inhibition (rat UT-A1 [5]; 0.2 mM added at different times prior to assay): very rapid; Reversibility of UT-A1 inhibition (rat UT-A1 [5]; 0.2 mM, 15 min incubation, washed twice): fully reversible; Inhibition mechanism from urea concentration-dependence of IC50 (rat UT-A1 [5]; urea gradients 80 to 1,600 mM): competitive inhibition mechanism
NC(=S)c1ccncc1 [thioisonicotinamide] | 2800 µM | – | – | – | – | UT-B selective | –
cyclohexylthiourea [Compound 12] | 5200 ± 600 µM | potencies comparable to DMTU | potencies comparable to DMTU | – | – | – | –
